Measured values collected from several papers.
Each line is one published result; the experiments were not run side by side.
Target: Protein kinase C iota type (PRKCI, Homo sapiens, UniProt P41743)
One construct used (P41743 1-596): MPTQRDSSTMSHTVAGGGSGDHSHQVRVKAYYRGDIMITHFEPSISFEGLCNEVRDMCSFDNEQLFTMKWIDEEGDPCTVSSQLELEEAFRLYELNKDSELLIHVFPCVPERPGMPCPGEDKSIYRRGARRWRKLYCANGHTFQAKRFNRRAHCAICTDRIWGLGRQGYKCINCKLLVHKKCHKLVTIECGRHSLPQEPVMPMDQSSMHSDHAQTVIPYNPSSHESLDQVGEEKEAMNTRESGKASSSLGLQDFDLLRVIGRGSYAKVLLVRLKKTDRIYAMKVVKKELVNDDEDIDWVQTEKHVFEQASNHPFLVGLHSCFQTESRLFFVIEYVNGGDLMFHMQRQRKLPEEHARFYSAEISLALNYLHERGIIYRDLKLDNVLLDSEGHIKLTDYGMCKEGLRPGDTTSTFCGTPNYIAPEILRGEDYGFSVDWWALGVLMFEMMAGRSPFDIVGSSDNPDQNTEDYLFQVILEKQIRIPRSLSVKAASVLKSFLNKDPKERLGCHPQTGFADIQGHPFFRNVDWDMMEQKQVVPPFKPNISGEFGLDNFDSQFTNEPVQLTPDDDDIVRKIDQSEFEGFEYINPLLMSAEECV

| SMILES | effect on | mode | technique | tested at | endpoint | value |
| --- | --- | --- | --- | --- | --- | --- |
| COc1cc2ncnc(Nc3ccc(Oc4ccccc4)c(C)c3C)c2cc1OC | enzyme activity | inhibitor |  | 1 µM | inhibition | -4% |
| CCCOc1ccc(OC)c(F)c1C(=O)c1ccc(C(=O)N[C@@H]2CNC[C@H]2NC(=O)c2ccc3[nH]ncc3c2)cc1 | enzyme activity | inhibitor |  | 10 µM | remaining activity | 89% |
| Cc1ccc(C(=O)Nc2ccc(CN3CCN(C)CC3)c(C(F)(F)F)c2)cc1C#Cc1cnc2cccnn12 | enzyme activity |  |  | 23.5 nM | remaining activity | 85% |
| O=C1NC(=O)c2cc(Nc3ccc(F)cc3)c(Nc3ccc(F)cc3)cc21 | cell-free assay |  |  | 0.5 µM | remaining signal | 89% |
| CC(C)(C)c1nc(-c2cccc(NS(=O)(=O)c3c(F)cccc3F)c2F)c(-c2ccnc(N)n2)s1 | enzyme activity | inhibitor | radiometric | 1 µM | remaining activity | 100% |
| Cc1ccc(Nc2nccc(N(C)c3ccc4c(C)n(C)nc4c3)n2)cc1S(N)(=O)=O | enzyme activity |  |  | 0.5 µM | remaining activity | 96.1% |
| COc1ccc2cc(OCC3(C(=O)O)CN(C(=O)c4ccc(F)cc4)C3)ccc2c1 | cell-free assay |  | competition with immobilised ligand | 1 µM | remaining binding | 100% |
| CC/C(=N\NC(=O)NCc1cccc(O)c1)c1ccc(O)c(C)c1O | enzyme activity | inhibitor |  | 0.1 µM | inhibition | 15.8% |
| CCN(CC)CCNC(=O)c1c(C)[nH]c(/C=C2\C(=O)Nc3ccc(F)cc32)c1C | enzyme activity | inhibitor |  | 0.3 µM | inhibition | 3% |
| CN(C)C1CCN(CC#Cc2nn(C3CCCC3)c3nc(NCc4ccccc4)ncc23)C1 (stereo not shown) | enzyme activity | inhibitor | FRET | 0.1 µM | inhibition | 9% |
| O=C(NC[C@@H]1[C@H]2CN(C(=O)OCc3cc(C(F)(F)F)cc(C(F)(F)F)c3)C[C@@H]12)c1ccc2[nH]nnc2c1 | cell-free assay |  | competition with immobilised ligand | 1 µM | remaining binding | 98% |
| COc1cccc2c(NCc3ccccc3)nc(-n3c(N)nc4ccccc43)nc12 | target engagement in cells | inhibitor | chemoproteomics | 20 mM | inhibition | -13.3% |
| COc1cccc(CNC(=O)c2nc3scc(COCc4ccc(C(=O)O)cc4)c3c(=O)[nH]2)c1 | cell-free assay |  | competition with immobilised ligand | 1 µM | remaining binding | 100% |
| N[C@@H]1CCN(c2nccc(-c3cnn4ncccc34)n2)C1 | binding |  |  | 1 µM | remaining binding | 33% |
| CC(C)(O)c1cncc(-c2nc3ccc(F)cc3n2C2CC2)c1 | cell-free assay |  | competition with immobilised ligand | 1 µM | remaining binding | 89% |
| CNCc1ccc(-c2cc(-c3nc(-c4ccc(S(=O)(=O)C(C)C)cc4)cnc3N)on2)cc1 | enzyme activity | inhibitor |  | 2 µM | inhibition | 1% |
| Cc1ccc(-n2nc(C(C)(C)C)cc2NC(=O)Nc2ccc(OCCN3CCOCC3)c3ccccc23)cc1 | enzyme activity | inhibitor |  | 10 µM | inhibition | 3% |
| COc1cc(Cl)c(C(=O)N[C@@H](CN[C@H]2CC[C@@H](N)CC2)Cc2ccc(C#N)cc2)cc1-c1ccc(CN[C@H](C)c2ccc(C)cc2)o1 | enzyme activity | inhibitor |  | 1 µM | remaining activity | 96% |
| CC(C)c1ccc(NC(=O)c2cccs2)c(-c2nc3ccccc3[nH]c2=O)c1 | enzyme activity | inhibitor |  | 1 µM | activity vs control | 94% |
| CNC(=O)c1cc(Oc2ccc(NC(=O)Nc3ccc(Cl)c(C(F)(F)F)c3)cc2)ccn1 | enzyme activity | inhibitor |  | 10 µM | inhibition | 9% |
| Cc1c[nH]c2nccc(Oc3c(F)cc(Nc4cc(Cl)nc(N)n4)cc3F)c12 | cell-free assay |  | competition with immobilised ligand | 0.1 µM | remaining binding | 100% |
| CC(C)(O)[C@H]1CC[C@H](Nc2ccc3ncc(-c4cccc(C(F)(F)F)c4)n3n2)CC1 | enzyme activity | inhibitor |  | 1 µM | remaining activity | 128% |
| Cn1nc(C(=O)NCc2ccc(C(=O)O)cc2)cc1-c1ccc2[nH]ccc2c1 | cell-free assay |  | competition with immobilised ligand | 0.1 µM | remaining binding | 80% |
| Cc1sc(C(=O)NC2COC2)cc1-n1cc(NC(=O)Nc2c(F)cccc2Cl)cn1 | enzyme activity | inhibitor |  | 10 µM | remaining activity | 90.8% |
| CCC(=O)N[C@@H]1CC[C@H](C(=O)N(C)c2ccc(-c3nc4ccccc4o3)cc2)C1 | cell-free assay |  | competition with immobilised ligand | 1 µM | remaining binding | 84% |
| Cc1cc(NC(=O)c2cccc3cc(-c4cccc5[nH]nc(N)c45)ccc23)ccc1F | enzyme activity | inhibitor |  | 0.1 µM | activity vs control | 98% |
| CO[C@@H](C)c1c(Nc2ccc([C@@H](N(C)C(=O)C3CCS(=O)(=O)CC3)C(F)(F)F)cc2)cnc2cc(Cl)nn12 | cell-free assay |  | competition with immobilised ligand | 1 µM | remaining binding | 76% |
| Nc1ncnc2occ(-c3ccc(NC(=O)Nc4cc(C(F)(F)F)ccc4F)cc3)c12 | cell-free assay |  |  | 20 µM | remaining signal | 6.8% |
